Measured values from publication PMC3437190 (Chemistry & biology, 2012).
Where two headings read alike, the source gives them in different places.

Experiments:
[1] = target: T1, StaC (Streptomyces sp. TP-A0274, UniProt A3KBE8); assay: Isothermal titration calorimetry of FAD with FAD-free; type: binding
T1 sequence (A3KBE8 1-545): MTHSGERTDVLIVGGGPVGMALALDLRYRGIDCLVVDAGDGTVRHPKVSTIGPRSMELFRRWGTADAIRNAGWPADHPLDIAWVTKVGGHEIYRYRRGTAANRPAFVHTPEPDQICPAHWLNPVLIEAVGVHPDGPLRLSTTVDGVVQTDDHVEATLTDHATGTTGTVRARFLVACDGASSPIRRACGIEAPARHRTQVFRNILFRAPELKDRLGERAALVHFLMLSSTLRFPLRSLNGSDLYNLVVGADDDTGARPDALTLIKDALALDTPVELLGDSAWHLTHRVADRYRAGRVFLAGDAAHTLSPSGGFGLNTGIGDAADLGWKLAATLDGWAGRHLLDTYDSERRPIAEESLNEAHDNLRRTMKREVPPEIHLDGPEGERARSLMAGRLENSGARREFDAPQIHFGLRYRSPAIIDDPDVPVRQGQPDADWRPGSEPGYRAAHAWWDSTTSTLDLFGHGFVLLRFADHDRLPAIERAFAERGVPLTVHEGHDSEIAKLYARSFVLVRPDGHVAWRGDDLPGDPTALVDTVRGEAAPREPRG
How it was run: (§1)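 Recombinant His-tagged protein was expressed in Rosetta 2 (DE3) pLysS E. coli without added riboflavin (0.1 mM IPTG, 21°C, ~20 h). It was Ni(II)-affinity purified and gel-filtered on Superdex-200. The protein isolates free of FAD, so no stripping step was used. Concentration by A280 using theoretical extinction coefficient. FAD titrated by MicroCal ITC, at least triplicate runs. Single-site Kb converted to Kd.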

[2] = target: T2, InkE (Nonomuraea longicatena, UniProt Q27IF2); assay: as above; type: binding
T2 sequence (Q27IF2 1-525): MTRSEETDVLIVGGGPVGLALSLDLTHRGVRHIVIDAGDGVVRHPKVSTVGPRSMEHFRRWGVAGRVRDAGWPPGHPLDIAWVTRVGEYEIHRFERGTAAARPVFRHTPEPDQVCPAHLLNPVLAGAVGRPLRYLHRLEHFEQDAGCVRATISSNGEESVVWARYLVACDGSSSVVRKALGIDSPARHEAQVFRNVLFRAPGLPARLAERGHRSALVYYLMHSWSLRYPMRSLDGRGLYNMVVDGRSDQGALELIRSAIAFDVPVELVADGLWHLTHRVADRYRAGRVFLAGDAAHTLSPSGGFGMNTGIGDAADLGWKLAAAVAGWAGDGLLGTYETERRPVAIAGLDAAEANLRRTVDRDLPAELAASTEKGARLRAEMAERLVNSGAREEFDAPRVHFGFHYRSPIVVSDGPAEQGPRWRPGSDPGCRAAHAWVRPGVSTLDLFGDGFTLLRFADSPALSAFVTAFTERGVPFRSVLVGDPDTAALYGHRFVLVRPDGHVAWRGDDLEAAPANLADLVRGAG
How it was run: as §1

[3] = target: T3, RebC (Lentzea aerocolonigenes, UniProt Q8KI25); assay: Isothermal titration calorimetry of FAD with FAD-free; type: binding
T3 sequence (Q8KI25 1-529): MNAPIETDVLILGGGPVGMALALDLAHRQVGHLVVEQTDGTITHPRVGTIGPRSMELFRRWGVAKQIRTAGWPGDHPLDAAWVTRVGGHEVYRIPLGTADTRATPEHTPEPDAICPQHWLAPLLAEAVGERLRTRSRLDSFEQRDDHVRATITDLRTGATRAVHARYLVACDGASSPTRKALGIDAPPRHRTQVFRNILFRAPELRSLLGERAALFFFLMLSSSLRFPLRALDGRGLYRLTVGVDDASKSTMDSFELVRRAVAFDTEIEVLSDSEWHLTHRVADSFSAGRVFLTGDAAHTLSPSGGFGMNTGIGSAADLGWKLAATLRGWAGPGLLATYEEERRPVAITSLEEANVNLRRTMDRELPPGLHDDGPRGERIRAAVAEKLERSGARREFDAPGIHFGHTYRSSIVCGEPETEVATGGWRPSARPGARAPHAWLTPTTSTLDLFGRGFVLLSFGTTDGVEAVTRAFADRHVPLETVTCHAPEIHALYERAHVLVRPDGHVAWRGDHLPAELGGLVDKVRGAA
How it was run: (§2)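 Recombinant His-tagged protein was expressed in Rosetta 2 (DE3) pLysS E. coli (0.1 mM IPTG, 21°C, ~20 h) and captured on Ni(II) resin. Flavin was stripped on-column with 2 M KBr/2 M urea, then the protein was eluted with 200 mM imidazole and gel-filtered on Superdex-200. Concentration by A280 using theoretical extinction coefficient. FAD titrated by MicroCal ITC, at least triplicate runs. Single-site Kb converted to Kd.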

[4] = target: T4, AtmC (Actinomadura melliaura, UniProt Q0H2X3); assay: as above; type: binding
T4 sequence (Q0H2X3 1-534): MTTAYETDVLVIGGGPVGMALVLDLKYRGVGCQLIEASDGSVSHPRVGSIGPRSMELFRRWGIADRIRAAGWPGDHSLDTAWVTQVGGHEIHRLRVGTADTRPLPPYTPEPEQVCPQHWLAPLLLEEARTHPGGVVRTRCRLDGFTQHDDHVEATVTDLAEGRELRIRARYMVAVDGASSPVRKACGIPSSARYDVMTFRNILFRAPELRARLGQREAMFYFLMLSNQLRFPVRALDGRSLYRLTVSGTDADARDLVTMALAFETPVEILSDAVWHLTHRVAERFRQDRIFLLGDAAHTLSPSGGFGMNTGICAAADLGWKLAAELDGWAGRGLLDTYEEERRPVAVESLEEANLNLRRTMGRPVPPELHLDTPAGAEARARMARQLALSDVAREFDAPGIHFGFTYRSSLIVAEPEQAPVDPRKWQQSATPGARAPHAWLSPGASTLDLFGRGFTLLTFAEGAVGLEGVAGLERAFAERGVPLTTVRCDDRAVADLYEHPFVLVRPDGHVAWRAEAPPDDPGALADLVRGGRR
How it was run: as §2

[5] = target: RebC-10x (Lentzea aerocolonigenes, UniProt Q8KI25, A231S/E36D/F216V/G48S/Q117A/Q37A/R239N/R46K/T241V/T38G); assay: Isothermal titration calorimetry of FAD with FAD-free; type: binding
[6] = target: T3, RebC; type: binding
How it was run: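 Control ITC on RebC purified by Ni(II) affinity and Superdex-200 without the KBr/urea wash, retaining ~68% bound FAD. It tests fitting of partially occupied protein, since the fitting software assumes no ligand in the cell before the first injection. FAD titrated, at least triplicate runs. Single-site Kb converted to Kd.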

[7] = tested on: StaC-10x; assay: Isothermal titration calorimetry, FAD binding to StaC-10x; conditions: StaC-10x versus RebC
How it was run: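 It was used as isolated at ~33% FAD occupancy, because on-column KBr/urea stripping left the protein non-elutable. Concentration by BioRad protein assay against BSA standard. FAD titrated by ITC, two runs. Single-site Kb converted to an approximate Kd.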

Compound | Kd [1] [nM] | Kd [2] [nM] | Kd [3] [nM] | Kd [4] [nM] | Kd [5] [nM] | Kd [6] [nM] | FAD binding weaker than RebC [7] [fold]
Cc1cc2nc3c(=O)[nH]c(=O)nc-3n(C[C@H](O)[C@H](O)[C@H](O)COP(=O)(O)OP(=O)(O)OC[C@H]3O[C@@H](n4cnc5c(N)ncnc54)[C@H](O)[C@@H]3O)c2cc1C [FAD, flavin adenine dinucleotide] | 15000 | 59000 | 20 ± 12 | 73 ± 28 | 600 ± 55 | 31 | 
Cc1cc2nc3c(=O)[nH]c(=O)nc-3n(C[C@H](O)[C@H](O)[C@H](O)COP(=O)(O)OP(=O)(O)OC[C@H]3O[C@@H](n4cnc5c(N)ncnc54)[C@H](O)[C@@H]3O)c2cc1C [FAD] |  |  |  |  |  |  | 30
